Reference: ChEMBL document CHEMBL1134439, “Radioiodinated styrylbenzenes and thioflavins as probes for amyloid aggregates” (J Med Chem, 2001)

What was measured:
Mus musculus [1] = assay: Biodistribution was measured in mice spleen 30 minutes after intravenous injection of [125I]-labeled styrylbenzene.; type: ADME, organism-based; details: in vivo, 0.5 h
Procedure, shortened: (§1)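 ICR mice (2-3 months old, 20-30 g) under ether anesthesia; 0.15 mL saline containing 5-10 µCi ¹²⁵I tracer injected into tail vein. Sacrifice by cardiac excision at set times; organs removed, weighed, γ-counted. Expressed as % dose per organ versus diluted aliquots of injectate. Mean of three or four mice ± SD.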

Mus musculus [2] = assay: Biodistribution was measured in mice lung 30 minutes after intravenous injection of [125I]-labeled styrylbenzene.; type: ADME, organism-based; details: in vivo, 0.5 h
Procedure, shortened: (§2)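 ICR mice (2-3 months old, 20-30 g) under ether anesthesia received 5-10 µCi ¹²⁵I tracer in 0.15 mL saline by tail-vein injection. Animals were killed by cardiac excision at set times post-injection. Organs were removed, weighed and γ-counted. Values are % dose per organ against diluted injectate aliquots, taking blood and muscle as 7% and 40% of body weight. Mean of 3-4 mice ± SD.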

Mus musculus [3] = assay: Biodistribution was measured in mice heart 5 minutes after intravenous injection of [125I]-labeled styrylbenzene.; type: ADME, organism-based; details: in vivo; procedure, shortened: as §2
Mus musculus [4] = assay: Biodistribution was measured in mice muscle 60 minutes after intravenous injection of [125I]-labeled styrylbenzene.; type: ADME, organism-based, Muscle tissue; details: in vivo, 1 h; procedure, shortened: as §2
Mus musculus [5] = assay: Biodistribution was measured in mice brain 30 minutes after intravenous injection of [125I]-labeled styrylbenzene; type: ADME, organism-based; details: in vivo, 0.5 h; procedure, shortened: as §2
Mus musculus [6] = assay: Biodistribution was measured in mice lung 5 minutes after intravenous injection of [125I]-labeled styrylbenzene.; type: ADME, organism-based; details: in vivo; procedure, shortened: as §2
Mus musculus [7] = assay: Biodistribution was measured in mice heart 60 minutes after intravenous injection of [125I]-labeled styrylbenzene.; type: ADME, organism-based; details: in vivo, 1 h; procedure, shortened: as §2
Mus musculus [8] = assay: Biodistribution was measured in mice muscle 30 minutes after intravenous injection of [125I]-labeled styrylbenzene.; type: ADME, organism-based, Muscle tissue; details: in vivo, 0.5 h; procedure, shortened: as §2
Mus musculus [9] = assay: Biodistribution was measured in mice blood 5 minutes after intravenous injection of [125I]-labeled styrylbenzene.; type: ADME, organism-based; details: in vivo; procedure, shortened: as §2
Mus musculus [10] = assay: Biodistribution was measured in mice liver 30 minutes after intravenous injection of [125I]-labeled styrylbenzene.; type: ADME, organism-based; details: in vivo, 0.5 h; procedure, shortened: as §2
Mus musculus [11] = assay: Biodistribution was measured in mice skin 60 minutes after intravenous injection of [125I]-labeled styrylbenzene.; type: ADME, organism-based, Zone of skin; details: in vivo, 1 h; procedure, shortened: as §2
Mus musculus [12] = assay: Biodistribution was measured in mice muscle 5 minutes after intravenous injection of [125I]-labeled styrylbenzene.; type: ADME, organism-based, Muscle tissue; details: in vivo; procedure, shortened: as §2
Mus musculus [13] = assay: Biodistribution was measured in mice brain 60 minutes after intravenous injection of [125I]-labeled styrylbenzene; type: ADME, organism-based; details: in vivo, 1 h; procedure, shortened: as §2
Mus musculus [14] = assay: Biodistribution was measured in mice skin 5 minutes after intravenous injection of [125I]-labeled styrylbenzene.; type: ADME, organism-based, Zone of skin; details: in vivo; procedure, shortened: as §2
Mus musculus [15] = assay: Biodistribution was measured in mice skin 30 minutes after intravenous injection of [125I]-labeled styrylbenzene.; type: ADME, organism-based, Zone of skin; details: in vivo, 0.5 h; procedure, shortened: as §2
Mus musculus [16] = assay: Biodistribution was measured in mice kidney 5 minutes after intravenous injection of [125I]-labeled styrylbenzene.; type: ADME, organism-based; details: in vivo; procedure, shortened: as §2
Mus musculus [17] = assay: Biodistribution was measured in mice blood 60 minutes after intravenous injection of [125I]-labeled styrylbenzene.; type: ADME, organism-based; details: in vivo, 1 h; procedure, shortened: as §2
Mus musculus [18] = assay: Biodistribution was measured in mice kidney 60 minutes after intravenous injection of [125I]-labeled styrylbenzene.; type: ADME, organism-based; details: in vivo, 1 h; procedure, shortened: as §2
Mus musculus [19] = assay: Biodistribution was measured in mice heart 30 minutes after intravenous injection of [125I]-labeled styrylbenzene.; type: ADME, organism-based; details: in vivo, 0.5 h; procedure, shortened: as §2
Mus musculus [20] = assay: Biodistribution was measured in mice spleen 60 minutes after intravenous injection of [125I]-labeled styrylbenzene.; type: ADME, organism-based; details: in vivo, 1 h; procedure, shortened: as §1
Mus musculus [21] = assay: Biodistribution was measured in mice blood 30 minutes after intravenous injection of [125I]-labeled styrylbenzene.; type: ADME, organism-based; details: in vivo, 0.5 h; procedure, shortened: as §2
Mus musculus [22] = assay: Biodistribution was measured in mice lung 60 minutes after intravenous injection of [125I]-labeled styrylbenzene.; type: ADME, organism-based; details: in vivo, 1 h; procedure, shortened: as §2
Mus musculus [23] = assay: Biodistribution was measured in mice brain 5 minutes after intravenous injection of [125I]-labeled styrylbenzene; type: ADME, organism-based; details: in vivo; procedure, shortened: as §2
Mus musculus [24] = assay: Biodistribution was measured in mice kidney 30 minutes after intravenous injection of [125I]-labeled styrylbenzene.; type: ADME, organism-based; details: in vivo, 0.5 h; procedure, shortened: as §2
Mus musculus [25] = assay: Biodistribution was measured in mice liver 60 minutes after intravenous injection of [125I]-labeled styrylbenzene.; type: ADME, organism-based; details: in vivo, 1 h; procedure, shortened: as §2
Mus musculus [26] = assay: Biodistribution was measured in mice liver 5 minutes after intravenous injection of [125I]-labeled styrylbenzene.; type: ADME, organism-based; details: in vivo; procedure, shortened: as §2
Mus musculus [27] = assay: Biodistribution was measured in mice spleen 5 minutes after intravenous injection of [125I]-labeled styrylbenzene.; type: ADME, organism-based; details: in vivo; procedure, shortened: as §1

In the case of `O=C(O)c1cc(/C=C/c2ccc(/C=C/c3ccc(O)c(C(=O)O)c3)c(I)c2)ccc1O`, the Dose/organ (Mus musculus [1]) is reported as 0.13%, the Dose/organ (Mus musculus [2]) is reported as 0.3% and the Dose/organ (Mus musculus [3]) is reported as 0.33%. For the same molecule, the Dose/organ (Mus musculus [4]) was 2.98%, the Dose/organ (Mus musculus [5]) was 0.06% and the Dose/organ (Mus musculus [6]) was 0.81%. For the same molecule, the Dose/organ (Mus musculus [7]) was 0.13%, the Dose/organ (Mus musculus [8]) was 3.9% and the Dose/organ (Mus musculus [9]) was 7.57%. For the same molecule, the Dose/organ (Mus musculus [10]) was 30.16%, the Dose/organ (Mus musculus [11]) was 3.66% and the Dose/organ (Mus musculus [12]) was 5.68%. For the same molecule, the Dose/organ (Mus musculus [13]) was 0.04%, the Dose/organ (Mus musculus [14]) was 4.02% and the Dose/organ (Mus musculus [15]) was 4.13%. For the same molecule, the Dose/organ (Mus musculus [16]) was 1.67%, the Dose/organ (Mus musculus [17]) was 2.59% and the Dose/organ (Mus musculus [18]) was 0.63%. The Dose/organ (Mus musculus [19]) was 0.17%, the Dose/organ (Mus musculus [20]) was 0.07% and the Dose/organ (Mus musculus [21]) was 2.98%. It also gave a Dose/organ (Mus musculus [22]) of 0.25%, a Dose/organ (Mus musculus [23]) of 0.27% and a Dose/organ (Mus musculus [24]) of 0.77%. For the same molecule, the Dose/organ (Mus musculus [25]) was 19.12%, the Dose/organ (Mus musculus [26]) was 42.68% and the Dose/organ (Mus musculus [27]) was 0.25%.
